Measurements of several laboratories.

N#Cc1ccc(C[C@H](NC(=O)c2cc3ccc(F)cc3[nH]2)C(=O)N2CCc3ccccc32)cc1
compound remaining (metabolic stability; rat, liver microsomes; 10 µM, 30 min, pH 7.4): 90%

COc1cc(-c2cc(C(C)=O)n3ccccc23)c(OC)cc1Cn1ccnc1
compound remaining (metabolic stability; rat, liver microsomes; 1 µM, 1 h, pH 7.4): 62%

N#Cc1ccc(C[C@H](Nc2ncc(-c3ccc(F)cc3)o2)C(=O)N2CCc3ccccc32)cc1
compound remaining (metabolic stability; rat, liver microsomes; 10 µM, 30 min, pH 7.4): 40%

Cc1cc(/C=C/C#N)cc(C)c1Nc1ccnc(Nc2ccc(C#N)cc2)n1
CC50 (MT4; cell growth or viability, MTT; 5 days): > 5.46 µM

N#Cc1ccc(C[C@H](Nc2c(Nc3ccc(F)cc3)c(=O)c2=O)C(=O)N2CCc3ccccc32)cc1
compound remaining (metabolic stability; rat, liver microsomes; 10 µM, 30 min, pH 7.4): 35%

Cc1cc(C#N)cc(C)c1Oc1nc(Nc2ccc(C#N)cc2)nc(N)c1Br
CC50 (MT4; cell growth or viability, MTT; 5 days): > 4.59 µM

NS(=O)(=O)c1nnc(NC(=O)CCC2CC3CCC2C3)s1 (stereo not shown)
compound remaining (metabolic stability; mouse, liver microsomes; 1 h): 41%

Cc1cn([C@H]2C[C@H](N=[N+]=[N-])[C@@H](CO)O2)c(=O)[nH]c1=O
CC50 (MT4; cell growth or viability, MTT; 5 days): > 7.48 µM

N#C[C@@]1(c2ccc3c(N)ncnn23)O[C@H](CO)[C@@H](O)[C@H]1O
fraction unbound (dog, plasma; 1 µM): 0.881

NS(=O)(=O)c1nnc(NC(=O)C2CCCC3(CCCCC3)C2)s1 (stereo not shown)
compound remaining (metabolic stability; mouse, liver microsomes; 1 h): 47.7%
